Data set [1] concerns HCT-116. Put plainly: Inhibition of human HCT116 cells. The class given is functional, cell-based. The method in brief: (§1)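 MTT assay. HCT-116 cells were grown in McCoy's 5a with 10% FBS and 2 mM L-glutamine. A-431 cells were grown in DMEM with 10% FBS and 4 mM L-glutamine. Cells were plated at 10 000/well and dosed after 24 h. HCT-116 was tested at 0.3–100 µM and A-431 at 0.1–100 µM, for 48 h at 37 °C. MTT (final 0.3 mg/mL) was added for 3 h and formazan dissolved in DMSO. A570 was read and % cytotoxicity taken versus untreated control. Makaluvamine C at 10 µM was the positive control.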

In data set [2] the test system is A-431. Put plainly: Inhibition of human A431 cells. The class given is functional, cell-based. The method in brief:
as §1

Data set [3] is described as follows: (§2) Growth inhibition of NCI60 cells. The note with it: Homo sapiens; for TGI: read-out: Log TGI (converted). Type of data set: functional.
Data set [4] is filed under the species Homo sapiens. Put plainly: Inhibition of human recombinant topoisomerase 2. The method in brief:
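Relaxation assay with recombinant human topoisomerase II (p170), 4 units, and 0.25 µg supercoiled pRYG DNA. Buffer: 50 mM Tris pH 8.0, 120 mM KCl, 10 mM MgCl2, 0.5 mM DTT, 0.5 mM ATP. Drug was added in varying amounts for 45 min at 37 °C. Reactions were stopped with SDS and proteinase K, then extracted with chloroform/isoamyl alcohol. Products were run on a 1% agarose gel and stained with ethidium bromide. Etoposide was the positive control.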

Data set [5] deals with NCI60. The description is as §2. The class given is functional. The note with it: Homo sapiens.
A short description of data set [6]: Toxicity in mouse at 400 mg/kg, ip. The class given is organism-based. Also noted: dose 400 mg/kg, route intraperitoneal. The note with it: in vivo. The method in brief: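 Acute toxicity in mice: the drug was formulated so that 400 mg/kg IP was given in 1 mL. Single IP doses of 400, 200 and 100 mg/kg were given (1, 0.5, 0.25 mL/mouse), using the body weight and strain planned for the hollow fiber assay. Mice were followed for 14 days for morbidity (body weight loss) and mortality. If mice died, the dose was halved serially in single mice until a tolerated dose was reached.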

The test system of data set [7] is BT-549. Briefly: Growth inhibition of human BT549 cells. The class given is functional.
Data set [8] concerns MDA-MB-231. Put plainly: Growth inhibition of human MDA-MB-231 cells. Type of data set: functional.
Data set [9] has as its system MDA-MB-435. Put plainly: Growth inhibition of human MDA-MB-435 cells. Type of data set: functional.
The subject of data set [10] is MDA-N. Briefly: Growth inhibition of human MDA-N cells. Type of data set: functional.

The source made the active and inactive calls. The rule behind the calls is not given here. Bounds are passed on as bounds.

From ChEMBL document CHEMBL1148779, “Synthesis and biological evaluation of imidazoquinoxalinones, imidazole analogues of pyrroloiminoquinone marine natural products” (J Med Chem, 2007) come the findings set out here.

A word on the IC50: it is the concentration needed to halve the response being measured. Read a low IC50 as higher potency. On to `COCc1nc2c3n1CCN=C3C=C(N)C2=O`, for which the IC50 in data set [1] and in [2] was 3 µM in each case.
A word on the GI50: it is the concentration at which growth is held to half of that of the control. The low end stands for more potent growth inhibition, the high end for less potent growth inhibition. Broadly, the LC50 is the concentration lethal to half of the exposed cells or organisms. A low value points to greater toxicity. As a reminder, the TGI is the concentration giving total growth inhibition. Take `O=C1C(NCCO)=CC2=NCCn3cnc1c32`: in [3], the GI50 was 1.1 µM, the LC50 was 20 µM and the total growth inhibition concentration (TGI) was 4.27 µM.
Regarding `NC1=CC2=NCCn3cnc(c32)C1=O`, in [3], it took 4.57 µM to inhibit growth by half (GI50), the LC50 is 35.5 µM and the concentration for total growth inhibition (TGI) was 12.3 µM.
For `COc1cc([C@@H]2c3cc4c(cc3[C@@H](O[C@@H]3O[C@@H]5CO[C@@H](C)O[C@H]5[C@H](O)[C@H]3O)[C@H]3COC(=O)[C@H]23)OCO4)cc(OC)c1O`, in data set [4], the result was Active.
As to `O=C1C(NCCc2ccc(O)cc2)=CC2=NCCn3cnc1c32`, in [3], growth was halved (GI50) at 2.51 µM, the median lethal concentration (LC50) was 40.7 µM and the concentration for total growth inhibition (TGI) is 14.1 µM.
As to `CC(=O)NC1=C(C)C(=O)c2nc(COC(C)=O)n3c2C1=NCC3`, the result in data set [5] was inactive.
For the compound `CC(=O)NC1=C(C)C(=O)c2ncn3c2C1=NCC3`, in data set [3], the 50% growth inhibitory concentration (GI50) was 46.8 µM. Also, the result in data set [5] was inactive.
On to `O=C1C(NCc2ccccc2)=CC2=NCCn3cnc1c32`, for which, in [6], the MTD amounted to 12.5 mg/kg. In addition, in data set [3], the GI50 is 0.617 µM, the LC50 is 14.8 µM and the TGI was 2.82 µM.
Take `O=C1C(NCCc2c[nH]c3ccccc23)=CC2=NCCn3cnc1c32`: the result in data set [4] was Active. In data set [3], the GI50 was 0.234 µM, the median lethal concentration (LC50) is 6.76 µM and the TGI is 0.871 µM.
With `CC(=O)NC1=C(C)C(=O)c2nc(C)n3c2C1=NCC3`, the GI50 in data set [7] is below 0.01 µM; in data set [8] it was 12.9 µM; in data set [9], 19.1 µM; in [10] it was 18.6 µM; in [3], 52.5 µM. The TGI in data set [3] was 81.3 µM. In addition, in data set [5], the result was inactive.
As for `O=C1C(NCCc2ccccc2)=CC2=NCCn3cnc1c32`, in [3], the GI50 was 0.166 µM, the 50% lethal concentration (LC50) is 5.5 µM and the TGI was 1.07 µM.
